Laboratory results taken from ChEMBL document CHEMBL4265873, “Design and discovery of silybin analogues as antiproliferative compounds using a ring disjunctive - Based, natural product lead optimization approach” (Eur J Med Chem, 2017).

Experiments:
PANC-1 = test: Cytotoxicity in human PANC1 cells assessed as reduction in cell viability incubated for 68 hrs by MTT assay; format: functional, cell-based; conditions: PANC-1, 68 h
Summary of the method: (§1)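 Cells were trypsinised and seeded at 5x10^3 cells/well. Compound was added at 0, 0.1, 0.3, 1, 3, 10, 30 and 100 µM for 68 h. MTT (4 mg/mL solution) was then added for 4 h, and the formazan was dissolved in DMSO. Absorbance read at 570 nm. IC50 was derived from % survival across the eight concentrations. Mean ± SD of three independent experiments, each in triplicate.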

[1] = Cytotoxicity in human CRL1459 cells assessed as reduction in cell viability incubated for 68 hrs by MTT assay; format: cell-based; summary of the method: as §1
DU-145 = test: Cytotoxicity in human DU145 cells assessed as reduction in cell viability incubated for 68 hrs by MTT assay; format: functional, cell-based; conditions: DU-145, 68 h; summary of the method: as §1
MCF7 [2] = test: Cytotoxicity in human MCF7 cells assessed as reduction in cell viability incubated for 68 hrs by MTT assay; format: functional, cell-based; conditions: MCF7, 68 h; summary of the method: as §1
2008 = test: Cytotoxicity in human OV2008 cells assessed as reduction in cell viability incubated for 68 hrs by MTT assay; format: functional, cell-based; conditions: Homo sapiens, 2008, 68 h; summary of the method: as §1
ZR-75-1 = test: Cytotoxicity in human ZR-75-1 cells assessed as reduction in cell viability incubated for 68 hrs by MTT assay; format: functional, cell-based; conditions: ZR-75-1, 68 h; summary of the method: as §1
BT-20 = test: Cytotoxicity in human BT20 cells assessed as reduction in cell viability incubated for 68 hrs by MTT assay; format: functional, cell-based; conditions: BT-20, 68 h; summary of the method: as §1
HEK293 = test: Cytotoxicity in HEK293 cells assessed as reduction in cell viability incubated for 68 hrs by MTT assay; format: cell-based; conditions: Homo sapiens, HEK293, 68 h; summary of the method: as §1
MDA-MB-231 = test: Cytotoxicity in human MDA-MB-231 cells assessed as reduction in cell viability incubated for 68 hrs by MTT assay; format: functional, cell-based; conditions: MDA-MB-231, 68 h; summary of the method: as §1
CHO = test: Cytotoxicity in CHO cells assessed as reduction in cell viability incubated for 68 hrs by MTT assay; format: cell-based; conditions: Cricetulus griseus; summary of the method: as §1
A2780 = test: Cytotoxicity in human A2780 cells assessed as reduction in cell viability incubated for 68 hrs by MTT assay; format: functional, cell-based; conditions: A2780, 68 h; summary of the method: as §1
MCF7 [3] = test: Potency index, ratio of IC50 for silybin to IC50 for test compound for cytotoxicity in human MCF7 cells assessed as reduction in cell viability incubated for 68 hrs by MTT assay; format: functional

Row | SMILES | IC50 (PANC-1) | IC50 [1] | IC50 (DU-145) | IC50 (MCF7 [2]) | IC50 2008 | IC50 (ZR-75-1) | IC50 (BT-20) | IC50 (HEK293) | IC50 (MDA-MB-231) | IC50 (CHO) | IC50 (A2780) | Ratio IC50 (MCF7 [3])
1 | O=C(/C=C/c1cccc(OCc2ccccc2)c1)c1ccc(Cl)cc1Cl | 27.2 µM | 7.8 µM | 27.3 µM | 9.4 µM | 5.2 µM | 9.4 µM | 19.2 µM | 24.9 µM | 6.8 µM | 27.5 µM | 21.4 µM | –
2 | O=C(/C=C/c1cccc(OCc2ccccc2)c1)c1cccc(Br)c1 | 6.4 µM | 7.2 µM | 9.1 µM | 7.9 µM | 5.7 µM | 8.3 µM | 7.1 µM | 7.1 µM | 6.9 µM | 9.2 µM | 6.3 µM | –
3 | O=C(/C=C/c1cccc(OCc2ccccc2)c1)c1ccccc1Br | 61.2 µM | 2.4 µM | 3 µM | 1.6 µM | 1.2 µM | 2.9 µM | 1.8 µM | 2.2 µM | 1.8 µM | 9.1 µM | 2.5 µM | 142
4 | COc1ccc(C(=O)/C=C/c2cccc(OCc3ccccc3)c2)cc1 | 44.3 µM | 25.4 µM | 51.3 µM | 6 µM | 17.2 µM | 19.9 µM | 38.3 µM | 79.8 µM | 12.4 µM | 22.9 µM | 38.1 µM | –
5 | O=C(/C=C/c1ccccc1)c1ccccc1 [CHALCONE] | 26 µM | 6.4 µM | 50.1 µM | 12.6 µM | 33.4 µM | 13.7 µM | 21.1 µM | 10.7 µM | 6.7 µM | 23 µM | 67.5 µM | –
6 | O=C(/C=C/c1cccc(OCc2ccccc2)c1)c1ccc([N+](=O)[O-])cc1 | 25.4 µM | 26 µM | 52.5 µM | 17.5 µM | 49 µM | 37.7 µM | 80.9 µM | 59.3 µM | 23.3 µM | 82.4 µM | 56.4 µM | –
7 | O=C(/C=C/c1cccc(OCc2ccccc2)c1)c1ccccc1 | 23.5 µM | 7.8 µM | 42.4 µM | 9.8 µM | 4.9 µM | 8.5 µM | 25.5 µM | 14.1 µM | 20 µM | 22 µM | 6.7 µM | –
8 | O=C(/C=C/c1cccc(OCc2ccccc2)c1)c1ccc(Cl)c(Cl)c1Cl | 2.4 µM | 2.5 µM | 6.4 µM | 2.4 µM | 1.5 µM | 6.2 µM | 3.9 µM | 2.4 µM | 2.4 µM | 8.6 µM | 1.5 µM | –
9 | COc1cc([C@H]2Oc3cc([C@H]4Oc5ccccc5C(=O)[C@@H]4O)ccc3O[C@@H]2CO)ccc1O | – | – | – | 13.8 µM | – | – | – | – | – | – | – | –
10 | Cc1ccc(C(=O)/C=C/c2cccc(OCc3ccccc3)c2)cc1 | 41.6 µM | 19.8 µM | 25.6 µM | 21.7 µM | 12.9 µM | 25.8 µM | 61 µM | 8.2 µM | 15.6 µM | 26.4 µM | 20.5 µM | –
11 | O=C(/C=C/c1cccc(OCc2ccccc2)c1)c1ccc(Br)cc1 | 2.1 µM | 5.3 µM | 5.7 µM | 6.5 µM | 1 µM | 6.5 µM | 7.4 µM | 5.4 µM | 6.4 µM | 9 µM | 1.8 µM | –
12 | COc1cc(C2Oc3cc(/C=C/C(=O)c4ccccc4O)ccc3OC2CO)ccc1O (stereo not given) | – | – | – | 12.1 µM | – | – | – | – | – | – | – | –
13 | COc1cc([C@H]2Oc3cc([C@H]4Oc5cc(O)cc(O)c5C(=O)[C@@H]4O)ccc3O[C@@H]2CO)ccc1O [SILYBIN A] | – | – | – | 223 µM | – | – | – | – | – | – | – | –
14 | O=C(/C=C/c1cccc(OCc2ccccc2)c1)c1ccc(Cl)cc1 | 21.3 µM | 12.8 µM | 43.4 µM | 24.8 µM | 20 µM | 20 µM | 63.2 µM | 22.8 µM | 21.5 µM | 43.6 µM | 56.4 µM | –
